Source: ChEMBL document CHEMBL1255405 (Antimicrob Agents Chemother, 2010)

Experiments:
[1] = Apparent oral clearance in Papua new Guinean women in second or third trimester of pregnancy using pharmacokinetic final covariate model at 450 mg/day, po administered as three divided doses in presence of sulfadoxine-pyrimethamine by HPLC method; type: ADME, organism-based; conditions: female, human, in vivo
Procedure, shortened: (§1)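 Papua New Guinean women in the second or third trimester of pregnancy (n=30) and age-matched nonpregnant women (n=30) took CQ 450 mg (8.5 mg/kg/day) as whole tablets with water once daily for 3 days, plus single-dose sulfadoxine-pyrimethamine, without fasting. Plasma was sampled from baseline to 72 h and on days 7–42. CQ and DECQ were measured by HPLC (UV 340 nm) and analysed by population PK modelling, with weight-allometric scaling expressed relative to F.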

[2] = Cmax in Papua new Guinean pregnant women at 600 mg/day, po administered as three divided doses by HPLC method; type: ADME, organism-based; design: dose 600 mg/day, route oral; conditions: female, human, in vivo
Procedure, shortened: (§2)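 Simulated values, not observed data. Final population PK model parameters were applied in NONMEM to hypothetical pregnant and nonpregnant women (n=1,000 each) generated with mvtnorm, with covariates such as weight drawn from the original subjects. Cmax, Tmax and AUC0-∞ of CQ and DECQ were derived for a range of plausible CQ regimens.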

[3] = test system: Homo sapiens; assay: Peripheral compartment volume of distribution in Papua new Guinean women in second or third trimester of pregnancy using pharmacokinetic final covariate model at 450 mg/day, po administered as three divided doses in presence of sulfadoxine-pyrimethamine by HPLC method; type: ADME, organism-based; conditions: in vivo; procedure, shortened: as §1
[4] = test system: Homo sapiens; assay: Peripheral compartment volume of distribution in Papua new Guinean women in second or third trimester of pregnancy using pharmacokinetic base model at 450 mg/day, po administered as three divided doses in presence of sulfadoxine-pyrimethamine by HPLC method; type: ADME, organism-based; conditions: in vivo; procedure, shortened: as §1
[5] = AUC (0 to infinity) in Papua new Guinean pregnant women at 600 mg/day, po administered as three divided doses by HPLC method; type: ADME, organism-based; design: dose 600 mg/day, time infinity, route oral; conditions: female, human, plasma; procedure, shortened: as §2
[6] = Cmax in Papua new Guinean pregnant women at 450 mg/day, po administered as three divided doses by HPLC method; type: ADME, organism-based; design: dose 450 mg/day, route oral; conditions: female, human, in vivo; procedure, shortened: as §2
[7] = test system: Homo sapiens; assay: AUC (0 to infinity) in Papua new Guinean pregnant women assessed as monodesethychloroquine at 600 mg/day, po administered as three divided doses by HPLC method; type: ADME, organism-based, Plasma; design: dose 600 mg/day, time infinity, route oral; conditions: in vivo; procedure, shortened: as §2
[8] = test system: Homo sapiens; assay: AUC (0 to infinity) in women assessed as monodesethychloroquine at 450 mg/day, po administered as three divided doses by HPLC method; type: ADME, organism-based, Plasma; design: dose 450 mg/day, route oral, time infinity; conditions: in vivo; procedure, shortened: as §1
[9] = test system: Homo sapiens; assay: (§3) Central compartment volume of distribution in Papua new Guinean women in second or third trimester of pregnancy using pharmacokinetic final covariate model assessed as monodesethychloroquine at 450 mg/day, po administered as three divided doses in presence of sulfadoxine-pyrimethamine by HPLC method; type: ADME, organism-based; conditions: in vivo; procedure, shortened: as §1
[10] = test system: Homo sapiens; assay: Cmax in Papua new Guinean pregnant women assessed as monodesethychloroquine at 450 mg/day, po administered as three divided doses by HPLC method; type: ADME, organism-based; design: dose 450 mg/day, route oral; conditions: in vivo; procedure, shortened: as §2
[11] = test system: Homo sapiens; assay: Central compartment volume of distribution in Papua new Guinean women in second or third trimester of pregnancy using pharmacokinetic base model assessed as monodesethychloroquine at 450 mg/day, po administered as three divided doses in presence of sulfadoxine-pyrimethamine by HPLC method; type: ADME, organism-based; conditions: in vivo; procedure, shortened: as §1
[12] = test system: Homo sapiens; assay: Peripheral compartment volume of distribution in Papua new Guinean women in second or third trimester of pregnancy using pharmacokinetic base model assessed as monodesethychloroquine at 450 mg/day, po administered as three divided doses in presence of sulfadoxine-pyrimethamine by HPLC method; type: ADME, organism-based; conditions: in vivo; procedure, shortened: as §1
[13] = AUC (0 to infinity) in women at 450 mg/day, po administered as three divided doses by HPLC method; type: ADME, organism-based; design: dose 450 mg/day, time infinity, route oral; conditions: female, human, plasma; procedure, shortened: as §1
[14] = Apparent oral clearance in Papua new Guinean women in second or third trimester of pregnancy using pharmacokinetic base model at 450 mg/day, po administered as three divided doses in presence of sulfadoxine-pyrimethamine by HPLC method; type: ADME, organism-based; conditions: female, human, in vivo; procedure, shortened: as §1
[15] = AUC (0 to infinity) in Papua new Guinean pregnant women at 450 mg/day, po administered as three divided doses by HPLC method; type: ADME, organism-based; design: dose 450 mg/day, time infinity, route oral; conditions: female, human, plasma; procedure, shortened: as §1
[16] = AUC (0 to infinity) in Papua new Guinean pregnant women at 750 mg/day, po administered as three divided doses by HPLC method; type: ADME, organism-based; design: dose 750 mg/day, route oral, time infinity; conditions: female, human, plasma; procedure, shortened: as §2
[17] = test system: Homo sapiens; assay: Cmax in women assessed as monodesethychloroquine at 450 mg/day, po administered as three divided doses by HPLC method; type: ADME, organism-based; design: dose 450 mg/day, route oral; conditions: in vivo; procedure, shortened: as §2
[18] = test system: Homo sapiens; assay: as §3, with “Peripheral” for “Central”; type: ADME, organism-based; conditions: in vivo; procedure, shortened: as §1
[19] = test system: Homo sapiens; assay: Central compartment volume of distribution in Papua new Guinean women in second or third trimester of pregnancy using pharmacokinetic final covariate model at 450 mg/day, po administered as three divided doses in presence of sulfadoxine-pyrimethamine by HPLC method; type: ADME, organism-based; conditions: in vivo; procedure, shortened: as §1
[20] = test system: Homo sapiens; assay: AUC (0 to infinity) in Papua new Guinean pregnant women assessed as monodesethychloroquine at 750 mg/day, po administered as three divided doses by HPLC method; type: ADME, organism-based, Plasma; design: dose 750 mg/day, time infinity, route oral; conditions: in vivo; procedure, shortened: as §2
[21] = test system: Homo sapiens; assay: AUC (0 to infinity) in Papua new Guinean pregnant women assessed as monodesethychloroquine at 450 mg/day, po administered as three divided doses by HPLC method; type: ADME, organism-based, Plasma; design: dose 450 mg/day, route oral, time infinity; conditions: in vivo; procedure, shortened: as §1
[22] = test system: Homo sapiens; assay: Central compartment volume of distribution in Papua new Guinean women in second or third trimester of pregnancy using pharmacokinetic base model at 450 mg/day, po administered as three divided doses in presence of sulfadoxine-pyrimethamine by HPLC method; type: ADME, organism-based; conditions: in vivo; procedure, shortened: as §1
[23] = Cmax in Papua new Guinean pregnant women at 750 mg/day, po administered as three divided doses by HPLC method; type: ADME, organism-based; design: dose 750 mg/day, route oral; conditions: female, human, in vivo; procedure, shortened: as §2
[24] = test system: Homo sapiens; assay: Cmax in Papua new Guinean pregnant women assessed as monodesethychloroquine at 600 mg/day, po administered as three divided doses by HPLC method; type: ADME, organism-based; design: dose 600 mg/day, route oral; conditions: in vivo; procedure, shortened: as §2
[25] = Cmax in women at 450 mg/day, po administered as three divided doses by HPLC method; type: ADME, organism-based; design: dose 450 mg/day, route oral; conditions: female, human, in vivo; procedure, shortened: as §2
[26] = test system: Homo sapiens; assay: Cmax in Papua new Guinean pregnant women assessed as monodesethychloroquine at 750 mg/day, po administered as three divided doses by HPLC method; type: ADME, organism-based; design: dose 750 mg/day, route oral; conditions: in vivo; procedure, shortened: as §2

CL/F [1]: 488 mL/min
Cmax [2]: 395 ng/mL
Vp/F [3]: 5190 L
Vp/F [4]: 5200 L
AUC(0-inf) [5]: 47500 ng·h/mL
Cmax [6]: 296 ng/mL
AUC [7]: 31835 ng·h/mL
AUC [8]: 41255 ng·h/mL
Vc/F [9]: 40 L
Cmax [10]: 139 ng/mL
Vc/F [11]: 39.9 L
Vp/F [12]: 812 L
AUC(0-inf) [13]: 50000 ng·h/mL
CL/F [14]: 568 mL/min
AUC(0-inf) [15]: 35700 ng·h/mL
AUC(0-inf) [16]: 59400 ng·h/mL
Cmax [17]: 186 ng/mL
Vp/F [18]: 840 L
Vc/F [19]: 4220 L
AUC [20]: 39793 ng·h/mL
AUC [21]: 23876 ng·h/mL
Vc/F [22]: 4160 L
Cmax [23]: 494 ng/mL
Cmax [24]: 185 ng/mL
Cmax [25]: 376 ng/mL
Cmax [26]: 232 ng/mL
Compound: CCN(CC)CCCC(C)Nc1ccnc2cc(Cl)ccc12 (stereo unspecified) [CHLOROQUINE]
